The text below walks through data of ChEMBL document CHEMBL1124514, “Synthesis and antiviral activity of the nucleotide analogue (S)-1-[3-hydroxy-2-(phosphonylmethoxy)propyl]cytosine” (1989).

In brackets after ≈: the same amount, converted by molar mass.

What all share (assay type): functional
Assay [1] relates to Human betaherpesvirus 5. In words: Antiviral activity determined by plaque-reduction assay against Human cytomegalovirus, AD-169 strain in MRC-5 cells. As to conditions: Human betaherpesvirus 5, MRC5; read-out: ID50 (the source's name). Summed up: (§1)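 Plaque reduction: confluent monolayers (Vero for HSV, MRC-5 for HCMV) infected with 30-50 PFU in PBS, 1 h adsorption, then compound dilutions in EMEM with 10% fetal bovine serum; 48 h at 37 °C, 5% CO2; fixed, Carbol fuchsin stained, plaques counted. ID50 = concentration reducing plaque number by 50% versus virus control.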
For orientation: Plaques are areas of infected cells; plaque reduction assays count them against a control.

For assay [2], the system named is Human alphaherpesvirus 2. In words: Antiviral activity determined by plaque-reduction assay against Herpes simplex virus type 2, G strain in Vero cells. Conditions: Human alphaherpesvirus 2, Vero; read-out: ID50 (the source's name). Summed up: as §1
Assay [3] has as its system Human alphaherpesvirus 1. The assay is described as follows: Antiviral activity of the compound, determined by plaque-reduction assay against Herpes simplex virus (HSV) type 1, BW5 strain in Vero cells. As to conditions: Human alphaherpesvirus 1, Vero; read-out: ID50 (the source's name). In outline: as §1
Assay [4] deals with Human alphaherpesvirus 1. The assay is described as follows: Antiviral activity of the compound, determined by plaque-reduction assay against thymidine kinase deficient Herpes simplex virus type 1, Z826 strain in Vero cells. Conditions: Human alphaherpesvirus 1, Vero; read-out: ID50 (the source's name). Summed up:
as §1

The species entered for assay [5] is Cavia porcellus. The assay is described as follows: Duration of time of lesion formation in HSV-1 cutaneous infection in guinea pig at 5%ACV.
Assay [6] is filed under the species Cavia porcellus. The assay is described as follows: Duration of time of healing period in HSV-1 cutaneous infection in guinea pig at 5%ACV.
Assay [7] relates to Human alphaherpesvirus 1. The assay is described as follows: In vitro antiviral activity of the compound, determined by plaque-reduction assay against Herpes simplex virus (HSV) type 1, BW5 strain in Vero cells. As to conditions: Human alphaherpesvirus 1, Vero; read-out: ID50 (the source's name). In outline:
as §1

Assay [8] deals with Mus musculus. In words: Percentage survival of mice after intraperitoneal administration of compound at 200 mg/kg per day in experiment 2; survival/ tested =7/9. As to conditions: ip. In outline: (§2)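 Female Swiss mice (16–18 g) infected ip with (2-6) × 10^2 PFU HSV 1 HL-34, randomized into groups of 10. Ip dosing started 3 h postinfection, twice daily for 5 consecutive days; vehicle 0.2% carboxymethylcellulose with 0.2% Tween 80 in water. Mortality followed 21 days; survival by Fisher's exact test, mean survival time by Gehan-Wilcoxon.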

Assay [9] concerns Mus musculus. The assay is described as follows: Percentage survival of mice after intraperitoneal administration of compound at 50 mg/kg per day in experiment 1; survival/ tested =5/10. As to conditions: ip. In outline: as §2
For assay [10], the system named is Mus musculus. In words: Percentage survival of mice after intraperitoneal administration of compound at 200 mg/kg per day in experiment 1; survival/ tested =3/4. As to conditions: ip.
Assay [11] has as its system Human alphaherpesvirus 2. In words: In vitro antiviral activity determined by plaque-reduction assay against Herpes simplex virus type 2, G strain in Vero cells. As to conditions: Human alphaherpesvirus 2, Vero; read-out: ID50 (the source's name). Summed up: as §1
The subject of assay [12] is Human alphaherpesvirus 1. The assay is described as follows: In vitro antiviral activity of the compound, determined by plaque-reduction assay against thymidine kinase deficient Herpes simplex virus type 1, Z826 strain in Vero cells. Conditions: Human alphaherpesvirus 1, Vero; read-out: ID50 (the source's name). In outline: as §1
The species named for assay [13] is Cavia porcellus. The assay is described as follows: Total score of healing period in HSV-1 cutaneous infection in guinea pig at 5% ACV.
Assay [14] is filed under the species Cavia porcellus. In words: Total score of lesion formation in HSV-1 cutaneous infection in guinea pig at 5% ACV.
For assay [15], the system named is Mus musculus. The assay is described as follows: Percentage survival of mice after intraperitoneal administration of compound at 100 mg/kg per day in experiment 1; survival/ tested =7/10. As to conditions: ip. Summed up: as §2
For assay [16], the species on record is Cavia porcellus. The assay is described as follows: Mean of severity score obtained from five different individuals at 5% ACV.
Assay [17] is filed under the species Cavia porcellus. In words: Total score of healing period in HSV-1 cutaneous infection in guinea pig at 0.1% HPMPC.
In assay [18] the test system is Mus musculus. In words: Percentage survival of mice after intraperitoneal administration of compound at 200 mg/kg per day in experiment 1; survival/ tested =10/10. As to conditions: ip. Summed up:
as §2

Assay [19] relates to Mus musculus. In words: Percentage survival of mice after intraperitoneal administration of compound at 10 mg/kg per day in experiment 1; survival/ tested =10/10. Conditions: ip. In outline:
as §2

Assay [20] relates to Mus musculus. The assay is described as follows: Mean survival time of mice was determined after intraperitoneal administration of compound at 1 mg/kg per day in experiment 2. Summed up: as §2
For assay [21], the system named is Mus musculus. In words: Mean survival time of mice was determined after intraperitoneal administration of compound at 10 mg/kg per day in experiment 1. In outline: as §2
The species named for assay [22] is Cavia porcellus. In words: Duration of time of lesion formation in HSV-1 cutaneous infection in guinea pig at 0.1% HPMPC.
For assay [23], the system named is Mus musculus. The assay is described as follows: Mean survival time of mice was determined after intraperitoneal administration of compound at 100 mg/kg per day in experiment 1. In outline: as §2
For assay [24], the species on record is Cavia porcellus. The assay is described as follows: Total score of lesion formation in HSV-1 cutaneous infection in guinea pig at 5% HPMPC.
Assay [25] relates to Mus musculus. The assay is described as follows: Percentage survival of mice after intraperitoneal administration of compound at 1 mg/kg per day in experiment 2; survival/ tested =9/10. Conditions: ip. In outline:
as §2

Assay [26] deals with Mus musculus. The assay is described as follows: Mean survival time of mice was determined after intraperitoneal administration of compound at 10 mg/kg per day in experiment 2. In outline: as §2
Assay [27] is filed under the species Cavia porcellus. The assay is described as follows: Mean of severity score obtained from five different individuals at 5% HPMPC.
The species entered for assay [28] is Cavia porcellus. The assay is described as follows: Duration of time of lesion formation in HSV-1 cutaneous infection in guinea pig at 5% HPMPC.
The test system of assay [29] is Mus musculus. The assay is described as follows: Mean survival time of mice was determined after intraperitoneal administration of compound at 0.1 mg/kg per day in experiment 2. Summed up: as §2
Assay [30] concerns Mus musculus. In words: Percentage survival of mice after intraperitoneal administration of compound at 100 mg/kg per day in experiment 1; survival/ tested =10/10. Conditions: ip. In outline:
as §2

Assay [31] is filed under the species Cavia porcellus. The assay is described as follows: Duration of time of lesion formation in HSV-1 cutaneous infection in guinea pig at 1% HPMPC.
In assay [32] the test system is Mus musculus. In words: Mean survival time of mice was determined after intraperitoneal administration of compound at 200 mg/kg per day in experiment 1. In outline:
as §2

Assay [33] is filed under the species Cavia porcellus. In words: Total score of healing period in HSV-1 cutaneous infection in guinea pig at 5% HPMPC.
The species entered for assay [34] is Cavia porcellus. In words: Total score of healing period in HSV-1 cutaneous infection in guinea pig 1%HPMPC.
The test system of assay [35] is Mus musculus. In words: Percentage survival of mice after intraperitoneal administration of compound at 10 mg/kg per day in experiment 2; survival/ tested =10/10. As to conditions: ip. Summed up: as §2
The species entered for assay [36] is Cavia porcellus. In words: Total score of lesion formation in HSV-1 cutaneous infection in guinea pig at 1% HPMPC.
Assay [37] is filed under the species Cavia porcellus. The assay is described as follows: Duration of time of healing period in HSV-1 cutaneous infection in guinea pig at 1% HPMPC.
For assay [38], the species on record is Cavia porcellus. In words: Duration of time of healing period in HSV-1 cutaneous infection in guinea pig at 5% HPMPC.
The species entered for assay [39] is Cavia porcellus. The assay is described as follows: Mean of severity score obtained from five different individuals at 0.1% HPMPC.
The species entered for assay [40] is Cavia porcellus. In words: Mean of severity score obtained from five different individuals at 1% HPMPC.
The species named for assay [41] is Cavia porcellus. The assay is described as follows: Duration of time of healing period in HSV-1 cutaneous infection in guinea pig at 0.1% HPMPC.
For assay [42], the species on record is Cavia porcellus. The assay is described as follows: Total score of lesion formation in HSV-1 cutaneous infection in guinea pig at 0.1% HPMPC.
Assay [43] relates to Mus musculus. The assay is described as follows: Percentage survival of mice after intraperitoneal administration of compound at 0.1 mg/kg per day in experiment 2; survival/ tested =5/10. Conditions: ip. Summed up: as §2

On to `Nc1ncnc2c1ncn2C[C@@H](CO)OCP(=O)(O)O`, for which the IC50 in assay [1] was 0.27 µg/mL (≈ 0.89 µM); in assay [2], 25.2 µg/mL (≈ 83.1 µM); in assay [3] it was 9.3 µg/mL (≈ 30.7 µM); in assay [4] it was 3.2 µg/mL (≈ 10.6 µM).
On to `Nc1ccn(CCOCP(=O)(O)O)c(=O)n1`, for which the IC50 was greater than 2.7 µg/mL in assay [1], greater than 100 µg/mL in assay [2] and greater than 100 µg/mL in assay [3].
For the molecule `Nc1nc2c(ncn2COC(CO)CO)c(=O)[nH]1` [GANCICLOVIR], the IC50 in assay [1] was 1.8 µg/mL (≈ 7.05 µM); in assay [2], 0.94 µg/mL (≈ 3.68 µM); in assay [3] it was 0.23 µg/mL (≈ 0.901 µM); in assay [4] it was greater than 10 µg/mL.
Take `Nc1nc2c(ncn2COCCO)c(=O)[nH]1` [ACYCLOVIR]: the Duration time in assay [5] amounted to 5.4; in [6] it was 4.2. Besides, the IC50 in assay [7] was determined as 0.5 µg/mL (≈ 2.22 µM); in assay [11], 0.3 µg/mL (≈ 1.33 µM); in assay [12] it was 4.3 µg/mL (≈ 19.1 µM). The results for the survival at 200 mg/kg/day in assay [8] and in [10] were 78% and 75%, respectively. The molecule further yielded a survival at 50 mg/kg/day in [9] of 50%. In addition, the Total score in assay [13] is recorded as 60.4; in [14], 14. For the same molecule, the survival at 100 mg/kg/day in assay [15] is 70%. The molecule further displayed a Severity mean in [16] of 2.4.
`Nc1ccn(C[C@@H](CO)OCP(=O)(O)O)c(=O)n1.O.O` [CIDOFOVIR]: the Total score was 72.8 in assay [17]; 3 in [24]; 85.4 in assay [33]; 75 in assay [34]; 7 in assay [36]; 8.2 in assay [42]. This molecule also displayed a survival at 200 mg/kg/day in assay [18] of 100%. The survival at 10 mg/kg/day in assay [19] and in assay [35] was 100% each time. Moreover, the Mean survival time is 19.7 days in [20]; 21 days in assay [21]; 21 days in assay [23]; 21 days in assay [26]; 14.9 days in assay [29]; 21 days in assay [32]. Moreover, the IC50 in assay [1] worked out at 0.22 µg/mL; in assay [2], 2.3 µg/mL; in [3] it was 5.4 µg/mL; in [4], 0.7 µg/mL. The Duration time in assay [22] turned out to be 3.8; in assay [28] it was 2.2; in assay [31], 3.8; in [37], 3.8; in assay [38], 4.2; in assay [41] it was 4.4. In assay [25], the survival at 1 mg/kg/day stood at 90%. The Severity mean in assay [27] is recorded as 0.8; in assay [39], 1.4; in [40], 1. The molecule further displayed a survival at 100 mg/kg/day in assay [30] of 100%. In assay [43], this molecule came in with a survival at 0.1 mg/kg/day of 50%.
